# How the values were obtained:
# [1] = target: T1, Equilibrative nucleoside transporter 1 (Homo sapiens, UniProt Q99808); experiment: Displacement of SAENTA-fluorescein from human ENT1 in HL60 cells by flow cytometry; type: cell-based, HL-60
# T1 sequence (Q99808 whole entry): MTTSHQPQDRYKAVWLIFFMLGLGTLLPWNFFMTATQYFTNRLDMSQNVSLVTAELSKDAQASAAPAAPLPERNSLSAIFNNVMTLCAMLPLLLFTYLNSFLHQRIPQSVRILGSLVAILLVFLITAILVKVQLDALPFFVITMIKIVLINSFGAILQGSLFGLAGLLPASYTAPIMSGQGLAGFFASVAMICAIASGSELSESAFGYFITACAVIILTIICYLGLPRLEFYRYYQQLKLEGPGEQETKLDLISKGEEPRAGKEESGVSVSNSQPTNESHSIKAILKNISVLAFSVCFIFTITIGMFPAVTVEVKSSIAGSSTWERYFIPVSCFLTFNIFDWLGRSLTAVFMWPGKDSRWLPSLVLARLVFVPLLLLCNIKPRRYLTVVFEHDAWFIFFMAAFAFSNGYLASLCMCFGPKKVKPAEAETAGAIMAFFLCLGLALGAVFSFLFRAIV
# Summary of the method: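 HL60 cells were preincubated with the inhibitor, then exposed to 50 nM SAENTA-fluorescein and analysed by flow cytometry (example inhibitor levels 5, 25 and 50 nM). IC50 is the concentration inhibiting 50% of SAENTA-fluorescein binding, from nonlinear regression of inhibitor concentration–fluorescence curves. Ki = IC50/(1+[S]/KD), using the SAENTA-fluorescein concentration and KD.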
# [2] = target: T2, Equilibrative nucleoside transporter 1 (Homo sapiens) (UniProt Q99808); experiment: (§1) Binding affinity to human ENT1 in HL60 cells by flow cytometry; type: cell-based; conditions: HL-60
# T2 sequence (whole entry): T1 sequence (Q99808 whole entry)
# Summary of the method: (§2)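 Apparent KD and Bmax of SAENTA-fluorescein on each cell line, from flow-cytometric binding over a range of SAENTA-fluorescein concentrations. Specific binding is total minus nonspecific fluorescence, with nonspecific fluorescence measured in the presence of 7.2 μM NBMPR. Saturation parameters come from curve fitting; Bmax is given as mean fluorescence units per 10^4 cells.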
# [3] = target: T1, Equilibrative nucleoside transporter 1; experiment: as §1; type: cell-based, HL-60; summary of the method: as §2
# [4] = target: T2, Equilibrative nucleoside transporter 1 (Homo sapiens); experiment: (§3) Binding affinity to human ENT1 in Capan1 cells by flow cytometry; type: cell-based; conditions: CAPAN-1; summary of the method: as §2
# [5] = target: T1, Equilibrative nucleoside transporter 1; experiment: as §3; type: cell-based, CAPAN-1; summary of the method: as §2
# [6] = target: T2, Equilibrative nucleoside transporter 1 (Homo sapiens); experiment: (§4) Binding affinity to human ENT1 in panc1 cells by flow cytometry; type: cell-based; summary of the method: as §2
# [7] = target: T1, Equilibrative nucleoside transporter 1; experiment: as §4; type: cell-based; summary of the method: as §2
# [8] = target: T2, Equilibrative nucleoside transporter 1 (Homo sapiens); experiment: (§5) Binding affinity to human ENT1 in MIA-PaCa2 cells by flow cytometry; type: cell-based; summary of the method: as §2
# [9] = target: T1, Equilibrative nucleoside transporter 1; experiment: as §5; type: cell-based; summary of the method: as §2
# [10] = target: T2, Equilibrative nucleoside transporter 1 (Homo sapiens); experiment: (§6) Binding affinity to human ENT1 in BX-PC3 cells by flow cytometry; type: cell-based; conditions: BXPC-3; summary of the method: as §2
# [11] = target: T1, Equilibrative nucleoside transporter 1; experiment: as §6; type: cell-based, BXPC-3; summary of the method: as §2
# [12] = target: T2, Equilibrative nucleoside transporter 1 (Homo sapiens); experiment: (§7) Binding affinity to human ENT1 in SK-PC1 cells by flow cytometry; type: cell-based; summary of the method: as §2
# [13] = target: T1, Equilibrative nucleoside transporter 1; experiment: as §7; type: cell-based; summary of the method: as §2
IC50 [1] [nM],Ki [1] [nM],Bmax [2] [MFU],Kd [3] [nM],Bmax [4] [MFU],Kd [5] [nM],Bmax [6] [MFU],Kd [7] [nM],Bmax [8] [MFU],Kd [9] [nM],Bmax [10] [MFU],Kd [11] [nM],Bmax [12] [MFU],Kd [13] [nM],Compound
5.1,0.064,–,–,–,–,–,–,–,–,–,–,–,–,O=C(CCCCCNC(=O)c1ccc(F)cc1)NCCSC[C@H]1O[C@@H](n2cnc3c(NCc4ccc([N+](=O)[O-])cc4)ncnc32)[C@H](O)[C@@H]1O
–,–,21.1,0.26,9.5,0.32,49.8,3.8,30.7,0.91,6.7,0.36,2.6,0.4,O=C(CCCCCNC(=O)c1ccc2c(c1)C(=O)OC21c2ccc(O)cc2Oc2cc(O)ccc21)NCCSC[C@H]1O[C@@H](n2cnc3c(NCc4ccc([N+](=O)[O-])cc4)ncnc32)[C@H](O)[C@@H]1O
1.4,0.018,–,–,–,–,–,–,–,–,–,–,–,–,O=C(CCCCCNC(=O)c1cccc(I)c1)NCCSC[C@H]1O[C@@H](n2cnc3c(NCc4ccc([N+](=O)[O-])cc4)ncnc32)[C@H](O)[C@@H]1O

# From ChEMBL document CHEMBL1155315, “Towards to hENT1-nucleoside transporter selective imaging agents. Synthesis and in vitro evaluation of the radiolabeled SAENTA analogues” (Bioorg Med Chem Lett, 2009)
